Data published in PMC8791645 (Advanced therapeutics, 2021).
Like-named read-outs stand apart in the source and are kept apart here.

Columns and labels:
M9-ENL1 cells = assay: MTT cell viability assay with M9-ENL1 cells; type: cell-based
MV411 cells = assay: alamarBlue cell viability; type: cell-based
[1] = Drug loading capacity in PSMA-b-PS NPs; type: physicochemical; settings: mg drug loaded/mg NPs × 100, PSMA-b-PS NPs
In short: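 Test compounds in chloroform (3 mg mL−1) stirred with aqueous NPs at 1:3 drug:NP weight ratio, left uncovered overnight to evaporate solvent (acetone in some runs). Insoluble drug removed by two 4000 rpm spins, and unloaded drug by 100 000 MWCO centrifugal filtration (2000 rpm, 10 min). Quantified by C18 reversed-phase HPLC at 210 nm against methanol standards. LC = mg drug loaded/mg NPs × 100.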

[2] = Drug release from PSMA-b-PS based NPs; type: physicochemical; settings: for release half-life from NPs: PSMA-b-PS NPs, PBS pH 7.4, 37 °C
In short: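 Loaded NPs dialysed (6–8 kDa MWCO) against phosphate-buffered saline, pH 7.4, 37 °C. Aliquots taken at 0, 1, 2, 4, 6, 8, 24, 48 and 72 h, with sink medium replaced at 2, 8, 24 and 48 h. Each aliquot mixed with an equal volume of methanol and analysed by C18 HPLC with 210 nm detection.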

[3] = Serum stability of MCL analogs; type: in vitro ADME, mouse

Row | Compound | CC50 (M9-ENL1 cells; M9-ENL1, 24 h, read-out: LC50 M9-ENL1) | CC50 (MV411 cells; Homo sapiens, MV4-11, 24 h, read-out: LC50 MV-411) | loading capacity (LC) [1] | release half-life from NPs [2] | CC50 (M9-ENL1 cells) | CC50 (MV411 cells) | hydrolysis ([3]; free compound, 24 h incubation in both 50% and 100% serum) | degradation half-life in serum ([3]; free drug, 50% serum) | intact compound ([3]; free drug, 50% serum, after 8 h of incubation) | release rate from NPs ([2]; from 0–8 h)
1 | C=C1C(=O)O[C@H]2[C@H]1CCC(C)=C1CC[C@@](C)(O)[C@@H]12 [MCL, Micheliolide, reference compound] | 15.4 ± 1.1 µM | 5.6 ± 2.8 µM | ≈ 14% | 19.8 min | – | – | – | – | – | –
2 | C=C1C(=O)O[C@H]2[C@H]1CCC(C)=C1[C@H](OC(=O)c3ccc(C(F)(F)F)cc3)C[C@@](C)(O)[C@@H]12 [MCL-13] | – | – | – | – | 1.8 ± 1 µM | 1.8 ± 0.7 µM | – | – | – | –
3 | C=C1C(=O)O[C@H]2[C@H]1CCC(COC(=O)c1cc(C(F)(F)F)cc(C(F)(F)F)c1)=C1CC[C@@](C)(O)[C@@H]12 [MCL-19] | – | – | – | 540 min | 4.1 ± 1.1 µM | 1.7 ± 0.9 µM | 80–90% | 18 min | 7 ± 2% | 5.7 h⁻¹
